Laboratory results: the array DNA melting data of Ke et al. (doi:10.1101/2024.01.08.574731)

Legend:
[1] = folding enthalpy; higher = less favourable; fluorescence melt of hairpins on a sequencing array, two-state fit; conditions: sodium 0.088 M
Summary of the method: (§1)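 Cy3 fluorescence of library hairpins on a sequenced MiSeq flow cell, with annealed Cy3 and quencher oligos, was imaged in 50 mM Na-HEPES pH 8.0, 25 mM NaCl in 2.5 °C steps up to 60 °C. Signals were normalised to pre-quench Cy3 and to control variants. Melting temperature and folding enthalpy came from bootstrapped two-state fits, inverse-variance combined over four replicates. Fitted temperatures were raised by 9.35 °C to match UV melts.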

[2] = melting temperature; fluorescence melt of hairpins on a sequencing array, two-state fit, raised by 9.35 °C to match UV melts; conditions: sodium 0.088 M
Summary of the method: as §1

| Sequence | folding enthalpy [1] | Tm [2] |
| --- | --- | --- |
| GCTTTCCGAAAGGAAGC (((.(((....)))))) | -21.1 kcal/mol | 52.3 °C |
| GCTTTCGAAAGAAAAGC ((((((....))).))) | -31.3 kcal/mol | 46.6 °C |
| GCTTTCGAAAGAACTAGC ((((((....)))..))) | -12.3 kcal/mol | 25.4 °C |
| GCTTTCGAAAGAATAGC ((((((....))).))) | -23.9 kcal/mol | 38.2 °C |
| GCTTTCGGAAACGAAAGC (((((((....))))))) | -43.1 kcal/mol | 68 °C |
| GCTTTCGGAAACGAGAGC (((.(((....))).))) | -47 kcal/mol | 49.1 °C |
| GCTTTGACGAAAGTCAGC (((..(((....)))))) | -12 kcal/mol | 33.2 °C |
| GCTTTGCCGAAAGGCAGC (((..(((....)))))) | -8.46 kcal/mol | 35.8 °C |
| GCTTTGCGAAAGCAAGC (((.(((....)))))) | -15.2 kcal/mol | 53.2 °C |
| GCTTTGCGAAAGCAATGC ((.((((....)))).)) | -27.5 kcal/mol | 60.9 °C |
| GCTTTGCGAAAGCAGAGC (((.(((....))).))) | -43.8 kcal/mol | 56.5 °C |
| GCTTTGCGAAAGCATCGC ((..(((....)))..)) | -13.7 kcal/mol | 48.7 °C |
| GCTTTGCGAAAGCATTGC ((..(((....)))..)) | -19.3 kcal/mol | 40.9 °C |
| GCTTTGGAAACAAAGC ((((((....)))))) | -38.1 kcal/mol | 57.4 °C |
| GCTTTGGCGAAAGCCAGC (((..(((....)))))) | -10.1 kcal/mol | 38.2 °C |
| GCTTTGGGAAACCAAGGC ((.((((....)))).)) | -29.7 kcal/mol | 47.8 °C |
| GCTTTTACGAAAGTAAGC (((..(((....)))))) | -14.7 kcal/mol | 33.2 °C |
| GCTTTTCGAAAGAACAGC (((.(((....))).))) | -31.8 kcal/mol | 42.8 °C |
| GGAAAACGAAAGTTCTCC (((.(((....))).))) | -24.8 kcal/mol | 35.7 °C |

| Sequence | folding enthalpy [1] | Tm [2] |
| --- | --- | --- |
| GGAAAACGAAAGTTTCC (((.(((....)))))) | -21.7 kcal/mol | 44.1 °C |
| GGAAAAGCGAAAGCTTCC (((..(((....)))))) | -15.1 kcal/mol | 40.5 °C |
| GGAAAAGGAAACTTTTCC (((((((....))))))) | -39.6 kcal/mol | 52.7 °C |
| GGAAACGAAAGTTGTTCC ((((((....)))..))) | -9.91 kcal/mol | 24.9 °C |
| GGAAACGAAAGTTTTCC ((((((....))).))) | -20.4 kcal/mol | 46.2 °C |
| GGAAACGGAAACATTTCC (((((.(....).))))) | -28.4 kcal/mol | 31.3 °C |
| GGAAACGGAAACGTTTTC (.(((((....))))).) | -28.3 kcal/mol | 46.8 °C |
| GGAAACTCGAAAGAGTCC (((..(((....)))))) | -14.3 kcal/mol | 33.8 °C |
| GGAAAGAAATTTCC (((((....))))) | -18.9 kcal/mol | 29.5 °C |
| GGAAAGCGAAAGCTATCC (((.(((....))).))) | -25.2 kcal/mol | 47.2 °C |
| GGAAAGGGAAACCTTTTC (.(((((....))))).) | -24.3 kcal/mol | 37.6 °C |
| GGAAATCGAAAGATATCC (((.(((....))).))) | -26.2 kcal/mol | 37.8 °C |
| GGAAATCGAAAGATCTCC (((.(((....))).))) | -26.1 kcal/mol | 34.9 °C |
| GGAAATCGAAAGATTCC (((.(((....)))))) | -20.9 kcal/mol | 40.4 °C |
| GGAAATTCGAAAGAATCC (((..(((....)))))) | -9.79 kcal/mol | 26 °C |
| GGAACAGAAATGTTCC ((((((....)))))) | -39 kcal/mol | 54.9 °C |
| GGAACAGGAAACTGCTCC (((.(((....))).))) | -31.1 kcal/mol | 40.8 °C |
| GGAACCGAAAGGTAGTCC ((((((....)))..))) | -12 kcal/mol | 29.8 °C |
| GGAACCGAAAGGTATTCC ((((((....)))..))) | -13.3 kcal/mol | 33.8 °C |
